Data taken from ChEMBL document CHEMBL1153060, “Part 1: Structure-Activity Relationship (SAR) investigations of fused pyrazoles as potent, selective and orally available inhibitors of p38alpha mitogen-activated protein kinase” (Bioorg Med Chem Lett, 2009).
≈ marks a conversion by molar mass, not a printed value.

How the values were obtained:
[1] = Clearance in Sprague-Dawley rat at 2 mg/kg, iv; type: ADME, organism-based; design: dose 2 mg/kg, route intravenous; conditions: in vivo
Summary of the method: (§1)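 Male Sprague–Dawley rats given 2.0 mg/kg iv (in DMSO) or 2.0 mg/kg po. Values are the mean of three rats. Reported parameters are CL, Vdss, t1/2, AUC(0-inf) and oral F.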

[2] = molecular target: Mitogen-activated protein kinase 14 (Homo sapiens, UniProt Q16539); experiment: Inhibition of human recombinant p38alpha assessed as phosphorylation of ATF2 by scintillation proximity assay
[3] = system: THP-1; experiment: Inhibition of LPS-induced TNFalpha release in human THP1 cells after 3 hrs; type: functional, cell-based; conditions: THP-1, 3 h
Summary of the method: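 THP1 cell line challenged with LPS, with TNFα secretion as read-out. IC50 is the mean of at least three independent dose–response curves, or of two where flagged.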

[4] = system: Blood; experiment: Inhibition of TNF-alpha-stimulated IL8 production in human whole blood incubated for 1 hr before TNFalpha challenge measured after 16 to 18 hrs; type: functional, tissue-based
Summary of the method: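 Human whole blood diluted to 50% and stimulated with TNFα, with IL-8 secretion as read-out. IC50 is the mean of at least three independent dose–response curves, or of two where flagged.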

[5] = molecular target: Mitogen-activated protein kinase 11 (Homo sapiens, UniProt Q15759); experiment: Inhibition of p38beta
[6] = molecular target: T1, Mitogen-activated protein kinase 12 (Homo sapiens, UniProt P53778); experiment: Inhibition of p38-gamma
T1 sequence (P53778 whole entry): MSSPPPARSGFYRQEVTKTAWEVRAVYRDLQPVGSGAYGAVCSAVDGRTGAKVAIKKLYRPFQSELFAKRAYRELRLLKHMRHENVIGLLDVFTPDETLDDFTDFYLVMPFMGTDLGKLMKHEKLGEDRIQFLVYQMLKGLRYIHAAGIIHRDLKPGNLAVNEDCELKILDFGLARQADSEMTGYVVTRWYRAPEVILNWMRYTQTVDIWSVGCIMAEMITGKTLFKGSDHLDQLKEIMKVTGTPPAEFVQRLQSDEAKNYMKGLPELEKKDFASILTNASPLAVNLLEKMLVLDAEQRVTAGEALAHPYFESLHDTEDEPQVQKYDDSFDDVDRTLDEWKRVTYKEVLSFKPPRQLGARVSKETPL

[7] = molecular target: T2, Mitogen-activated protein kinase 13 (Homo sapiens, UniProt O15264); experiment: Inhibition of p38delta
T2 sequence (O15264 whole entry): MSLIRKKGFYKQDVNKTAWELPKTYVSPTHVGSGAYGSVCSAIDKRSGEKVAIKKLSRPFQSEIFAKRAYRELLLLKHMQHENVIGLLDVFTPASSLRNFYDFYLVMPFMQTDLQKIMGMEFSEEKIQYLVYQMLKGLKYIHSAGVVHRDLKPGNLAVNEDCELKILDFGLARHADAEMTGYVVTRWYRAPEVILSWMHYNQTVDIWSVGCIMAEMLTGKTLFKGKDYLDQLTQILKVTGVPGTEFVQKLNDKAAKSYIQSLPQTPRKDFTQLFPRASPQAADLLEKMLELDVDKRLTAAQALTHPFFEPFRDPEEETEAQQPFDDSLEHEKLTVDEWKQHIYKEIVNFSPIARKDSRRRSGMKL

[8] = molecular target: Mitogen-activated protein kinase 8 (Homo sapiens, UniProt P45983); experiment: Inhibition of JNK1
[9] = molecular target: Mitogen-activated protein kinase 9 (Homo sapiens, UniProt P45984); experiment: Inhibition of JNK2
[10] = molecular target: Mitogen-activated protein kinase 10 (Homo sapiens, UniProt P53779); experiment: Inhibition of JNK3
[11] = molecular target: Cytochrome P450 3A4 (Homo sapiens, UniProt P08684); experiment: Inhibition of CYP3A4; type: ADME
[12] = molecular target: T3, Cytochrome P450 1A2 (Homo sapiens, UniProt P05177); experiment: Inhibition of CYP1A2; type: ADME
T3 sequence (P05177 whole entry): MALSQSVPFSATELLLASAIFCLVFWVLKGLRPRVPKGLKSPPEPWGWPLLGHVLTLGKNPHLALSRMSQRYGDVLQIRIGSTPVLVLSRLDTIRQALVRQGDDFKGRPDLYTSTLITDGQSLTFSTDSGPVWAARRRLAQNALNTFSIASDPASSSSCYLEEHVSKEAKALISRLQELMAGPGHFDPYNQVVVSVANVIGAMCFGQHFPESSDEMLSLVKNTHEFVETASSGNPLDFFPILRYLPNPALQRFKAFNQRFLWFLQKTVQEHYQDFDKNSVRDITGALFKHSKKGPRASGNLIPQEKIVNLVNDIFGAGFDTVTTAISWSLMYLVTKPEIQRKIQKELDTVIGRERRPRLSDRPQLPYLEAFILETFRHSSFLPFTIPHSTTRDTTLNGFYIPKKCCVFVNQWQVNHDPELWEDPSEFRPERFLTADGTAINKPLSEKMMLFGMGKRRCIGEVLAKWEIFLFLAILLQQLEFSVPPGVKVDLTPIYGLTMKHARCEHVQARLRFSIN

[13] = molecular target: Cytochrome P450 2C9 (Homo sapiens, UniProt P11712); experiment: Inhibition of CYP2C9; type: ADME
[14] = molecular target: Cytochrome P450 2C19 (Homo sapiens, UniProt P33261); experiment: Inhibition of CYP2C19; type: ADME
[15] = molecular target: Cytochrome P450 2D6 (Homo sapiens, UniProt P10635); experiment: Inhibition of CYP2D6; type: ADME
[16] = Volume of distribution at steady state in Sprague-Dawley rat at 2 mg/kg, iv; type: ADME, organism-based; design: dose 2 mg/kg, route intravenous; conditions: in vivo, read-out: Vdss; summary of the method: as §1
[17] = Half life in Sprague-Dawley rat at 2 mg/kg, iv; type: ADME, organism-based; design: dose 2 mg/kg, route intravenous; conditions: in vivo; summary of the method: as §1
[18] = AUC (0 to infinity) in Sprague-Dawley rat at 2 mg/kg, po; type: ADME, organism-based; design: time infinity, dose 2 mg/kg, route oral; conditions: plasma; summary of the method: as §1
[19] = Oral bioavailability in Sprague-Dawley rat at 2 mg/kg; type: ADME, organism-based; conditions: in vivo; summary of the method: as §1
[20] = organism: Rattus norvegicus; experiment: Plasma concentration in Lewis rat at ED50; type: ADME, organism-based; conditions: in vivo
[21] = Ratio of drug level in brain to plasma in Lewis rat; type: ADME; conditions: read-out: BPR
[22] = Solubility in 0.01N HCl; type: physicochemical
[23] = Solubility in phosphate buffered saline; type: physicochemical
[24] = Solubility in simulated intestinal fluid; type: physicochemical
[25] = Protein binding in rat plasma by ultrafiltration method; conditions: read-out: PPB (converted)
[26] = organism: Homo sapiens; experiment: Protein binding in human plasma by ultrafiltration method; conditions: read-out: PPB (converted)
[27] = molecular target: RAF proto-oncogene serine/threonine-protein kinase (Homo sapiens) (UniProt P04049); experiment: Inhibition of c-Raf at 1.5 uM; values are per cent of control
[28] = system: Rattus norvegicus; experiment: Inhibition of LPS-induced TNFalpha production in po dosed Lewis rat administered 60 mins prior to LPS challenge measured after 90 mins by ELISA
[29] = system: Rattus norvegicus; experiment: Inhibition of LPS-induced TNFalpha production in Lewis rat at 0.1 mg/kg, po administered 60 mins prior to LPS challenge measured after 90 mins by ELISA
[30] = system: Rattus norvegicus; experiment: Inhibition of LPS-induced TNFalpha production in Lewis rat at 0.3 mg/kg, po administered 60 mins prior to LPS challenge measured after 90 mins by ELISA
[31] = system: Rattus norvegicus; experiment: Inhibition of LPS-induced TNFalpha production in Lewis rat at 0.01 mg/kg, po administered 60 mins prior to LPS challenge measured after 90 mins by ELISA
[32] = system: Rattus norvegicus; experiment: Inhibition of LPS-induced TNFalpha production in Lewis rat at 0.03 mg/kg, po administered 60 mins prior to LPS challenge measured after 90 mins by ELISA

Sequence of Mitogen-activated protein kinase 8 (P45983 whole entry): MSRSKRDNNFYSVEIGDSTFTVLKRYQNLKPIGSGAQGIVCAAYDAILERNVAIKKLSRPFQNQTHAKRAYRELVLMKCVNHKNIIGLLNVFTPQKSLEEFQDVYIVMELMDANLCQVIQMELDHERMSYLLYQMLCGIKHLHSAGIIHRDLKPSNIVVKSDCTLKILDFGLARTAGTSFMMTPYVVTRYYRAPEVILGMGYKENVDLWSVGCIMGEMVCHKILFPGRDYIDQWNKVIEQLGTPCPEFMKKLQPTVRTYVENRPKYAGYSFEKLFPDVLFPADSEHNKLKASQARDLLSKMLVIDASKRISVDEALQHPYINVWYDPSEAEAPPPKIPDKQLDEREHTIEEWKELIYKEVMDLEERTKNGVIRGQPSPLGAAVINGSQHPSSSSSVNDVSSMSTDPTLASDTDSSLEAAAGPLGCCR
Sequence of RAF proto-oncogene serine/threonine-protein kinase (Homo sapiens) (P04049 whole entry): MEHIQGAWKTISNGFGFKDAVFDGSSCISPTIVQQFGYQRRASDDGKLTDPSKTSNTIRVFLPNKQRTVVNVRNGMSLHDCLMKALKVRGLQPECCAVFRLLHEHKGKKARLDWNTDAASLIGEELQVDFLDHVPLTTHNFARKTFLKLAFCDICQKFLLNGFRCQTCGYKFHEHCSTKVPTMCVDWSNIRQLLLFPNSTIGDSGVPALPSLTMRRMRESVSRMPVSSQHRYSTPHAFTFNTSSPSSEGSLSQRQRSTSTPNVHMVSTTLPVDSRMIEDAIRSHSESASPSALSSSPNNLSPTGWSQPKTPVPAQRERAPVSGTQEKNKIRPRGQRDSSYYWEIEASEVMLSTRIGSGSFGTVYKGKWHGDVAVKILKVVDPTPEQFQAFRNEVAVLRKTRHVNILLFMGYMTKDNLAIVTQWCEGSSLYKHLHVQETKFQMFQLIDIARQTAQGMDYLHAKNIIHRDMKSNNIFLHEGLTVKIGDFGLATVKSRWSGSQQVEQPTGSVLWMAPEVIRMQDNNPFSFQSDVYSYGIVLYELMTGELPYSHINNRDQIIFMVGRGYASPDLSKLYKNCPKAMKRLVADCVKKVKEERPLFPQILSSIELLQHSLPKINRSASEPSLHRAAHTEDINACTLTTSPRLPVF
Sequence of Mitogen-activated protein kinase 11 (Q15759 whole entry): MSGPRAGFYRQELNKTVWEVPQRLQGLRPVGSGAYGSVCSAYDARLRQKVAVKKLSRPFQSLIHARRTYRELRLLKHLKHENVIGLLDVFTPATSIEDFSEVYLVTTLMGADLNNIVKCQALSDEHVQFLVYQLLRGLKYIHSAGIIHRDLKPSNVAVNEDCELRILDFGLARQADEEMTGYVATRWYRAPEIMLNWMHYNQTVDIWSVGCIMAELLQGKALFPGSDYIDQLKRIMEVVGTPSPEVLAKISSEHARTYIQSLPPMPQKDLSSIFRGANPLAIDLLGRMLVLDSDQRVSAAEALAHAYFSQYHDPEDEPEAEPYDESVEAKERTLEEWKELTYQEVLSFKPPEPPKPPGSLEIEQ
Sequence of Cytochrome P450 2D6 (P10635 whole entry): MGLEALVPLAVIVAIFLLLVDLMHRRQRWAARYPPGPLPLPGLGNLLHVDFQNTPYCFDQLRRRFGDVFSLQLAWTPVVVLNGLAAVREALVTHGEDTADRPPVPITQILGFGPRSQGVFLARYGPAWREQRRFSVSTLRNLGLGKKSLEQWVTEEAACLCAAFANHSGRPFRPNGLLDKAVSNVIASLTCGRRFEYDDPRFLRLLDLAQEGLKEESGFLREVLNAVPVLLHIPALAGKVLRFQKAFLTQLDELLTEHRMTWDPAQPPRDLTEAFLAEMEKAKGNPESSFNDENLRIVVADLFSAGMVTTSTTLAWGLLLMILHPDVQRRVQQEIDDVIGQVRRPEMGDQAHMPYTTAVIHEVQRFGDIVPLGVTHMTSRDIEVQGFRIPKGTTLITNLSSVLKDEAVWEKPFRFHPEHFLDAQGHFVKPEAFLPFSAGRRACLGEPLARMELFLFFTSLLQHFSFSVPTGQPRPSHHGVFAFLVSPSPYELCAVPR
Sequence of Mitogen-activated protein kinase 10 (P53779 whole entry): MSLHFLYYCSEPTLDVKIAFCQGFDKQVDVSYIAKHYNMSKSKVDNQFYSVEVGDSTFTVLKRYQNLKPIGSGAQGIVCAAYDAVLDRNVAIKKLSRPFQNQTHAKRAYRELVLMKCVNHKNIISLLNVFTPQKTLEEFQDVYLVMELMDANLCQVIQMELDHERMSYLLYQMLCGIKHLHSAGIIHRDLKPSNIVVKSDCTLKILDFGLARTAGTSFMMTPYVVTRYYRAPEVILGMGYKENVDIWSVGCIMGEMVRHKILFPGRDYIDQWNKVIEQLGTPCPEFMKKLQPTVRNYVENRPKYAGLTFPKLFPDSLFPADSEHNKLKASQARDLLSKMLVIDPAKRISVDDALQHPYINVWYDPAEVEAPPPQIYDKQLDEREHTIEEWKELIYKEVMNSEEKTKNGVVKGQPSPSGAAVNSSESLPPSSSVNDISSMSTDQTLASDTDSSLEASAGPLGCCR
Sequence of Mitogen-activated protein kinase 14 (Q16539 whole entry): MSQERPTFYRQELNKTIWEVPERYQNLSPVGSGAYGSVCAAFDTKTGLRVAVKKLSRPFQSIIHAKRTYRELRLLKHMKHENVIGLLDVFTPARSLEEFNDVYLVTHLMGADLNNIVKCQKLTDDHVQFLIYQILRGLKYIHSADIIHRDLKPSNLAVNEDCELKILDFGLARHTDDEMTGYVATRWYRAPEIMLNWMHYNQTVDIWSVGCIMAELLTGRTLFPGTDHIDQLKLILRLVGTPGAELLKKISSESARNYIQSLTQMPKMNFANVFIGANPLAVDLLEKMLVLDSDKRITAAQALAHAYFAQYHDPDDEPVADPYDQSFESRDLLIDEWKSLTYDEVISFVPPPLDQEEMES
Sequence of Mitogen-activated protein kinase 9 (P45984 whole entry): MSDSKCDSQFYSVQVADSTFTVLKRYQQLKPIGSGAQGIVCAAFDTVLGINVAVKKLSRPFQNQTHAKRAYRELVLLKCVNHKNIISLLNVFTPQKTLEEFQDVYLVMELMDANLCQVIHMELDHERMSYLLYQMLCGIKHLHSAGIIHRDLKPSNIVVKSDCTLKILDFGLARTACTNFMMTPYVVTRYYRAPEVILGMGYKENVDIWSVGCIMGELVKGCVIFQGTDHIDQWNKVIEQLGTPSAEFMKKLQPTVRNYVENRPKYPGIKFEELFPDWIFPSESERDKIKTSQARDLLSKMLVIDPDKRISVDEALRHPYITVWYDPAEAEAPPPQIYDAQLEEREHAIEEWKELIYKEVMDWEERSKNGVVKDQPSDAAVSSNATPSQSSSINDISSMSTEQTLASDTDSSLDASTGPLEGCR
Sequence of Cytochrome P450 2C19 (P33261 whole entry): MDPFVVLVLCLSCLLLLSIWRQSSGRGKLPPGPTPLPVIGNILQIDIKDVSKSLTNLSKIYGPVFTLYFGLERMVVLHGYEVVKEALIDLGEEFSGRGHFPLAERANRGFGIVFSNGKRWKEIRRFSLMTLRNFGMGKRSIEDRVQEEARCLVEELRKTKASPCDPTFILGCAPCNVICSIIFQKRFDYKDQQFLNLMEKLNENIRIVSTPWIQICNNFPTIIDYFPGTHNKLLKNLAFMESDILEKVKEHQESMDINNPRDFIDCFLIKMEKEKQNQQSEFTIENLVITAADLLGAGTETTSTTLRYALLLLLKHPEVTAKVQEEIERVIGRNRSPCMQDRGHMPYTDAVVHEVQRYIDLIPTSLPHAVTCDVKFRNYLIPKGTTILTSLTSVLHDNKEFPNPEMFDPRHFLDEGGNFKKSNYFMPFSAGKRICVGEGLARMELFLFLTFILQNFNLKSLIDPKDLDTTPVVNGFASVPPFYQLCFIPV
Sequence of Cytochrome P450 2C9 (P11712 whole entry): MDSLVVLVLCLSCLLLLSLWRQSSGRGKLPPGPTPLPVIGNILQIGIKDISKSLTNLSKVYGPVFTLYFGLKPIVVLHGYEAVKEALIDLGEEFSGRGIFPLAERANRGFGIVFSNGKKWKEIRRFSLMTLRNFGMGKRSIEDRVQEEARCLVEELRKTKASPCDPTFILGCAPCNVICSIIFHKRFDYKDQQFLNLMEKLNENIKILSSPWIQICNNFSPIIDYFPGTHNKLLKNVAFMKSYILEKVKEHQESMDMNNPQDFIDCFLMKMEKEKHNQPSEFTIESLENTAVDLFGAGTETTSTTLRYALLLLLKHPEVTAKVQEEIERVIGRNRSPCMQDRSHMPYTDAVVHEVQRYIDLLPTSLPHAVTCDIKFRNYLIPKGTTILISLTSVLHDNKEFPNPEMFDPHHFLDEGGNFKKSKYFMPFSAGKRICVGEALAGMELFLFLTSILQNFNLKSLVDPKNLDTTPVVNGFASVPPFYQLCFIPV
Sequence of Cytochrome P450 3A4 (P08684 whole entry): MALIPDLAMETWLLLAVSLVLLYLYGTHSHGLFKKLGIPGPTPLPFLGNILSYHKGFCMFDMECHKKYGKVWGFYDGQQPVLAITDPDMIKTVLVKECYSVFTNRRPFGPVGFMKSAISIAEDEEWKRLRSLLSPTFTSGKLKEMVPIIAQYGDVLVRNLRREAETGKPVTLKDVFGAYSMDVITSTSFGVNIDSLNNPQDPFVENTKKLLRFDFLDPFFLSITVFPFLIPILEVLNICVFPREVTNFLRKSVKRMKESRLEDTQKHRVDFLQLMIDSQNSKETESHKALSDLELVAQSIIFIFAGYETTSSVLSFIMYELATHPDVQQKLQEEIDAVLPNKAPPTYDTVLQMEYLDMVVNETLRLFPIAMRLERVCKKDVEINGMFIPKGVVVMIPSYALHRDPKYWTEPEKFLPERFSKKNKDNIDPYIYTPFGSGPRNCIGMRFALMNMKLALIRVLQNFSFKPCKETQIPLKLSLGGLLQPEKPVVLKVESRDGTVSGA

Which clearance [1] does the source give for `Cn1c(=O)cc(Nc2cc(C(=O)NC3CC3)ccc2Cl)c2cnn(-c3ccc(F)cc3)c21` here?
The clearance was 4.33 mL/min/kg.

What about the IC50 [2] of the same molecule?
Its IC50 is 0.0015 µM.

And the IC50 [3]?
The IC50 was 0.0011 µM.

What about the IC50 [4] of the same molecule?
The IC50 was 0.0025 µM.

And the IC50 [5]?
Its IC50 is 0.004 µM.

What about the IC50 [6] of the same molecule?
The IC50 was greater than 10 µM.

And the IC50 [7]?
Its IC50 is greater than 10 µM.

And the IC50 [8]?
The IC50 was greater than 10 µM.

And the IC50 [9]?
The IC50 was greater than 10 µM.

What about the IC50 [10] of the same molecule?
Its IC50 is greater than 10 µM.

What about the IC50 [11] of the same molecule?
The IC50 was greater than 30 µM.

And the IC50 [12]?
The IC50 was greater than 30 µM.

And the IC50 [13]?
The IC50 was greater than 21 µM.

And the IC50 [14]?
Its IC50 is greater than 21 µM.

And the IC50 [15]?
The IC50 was greater than 21 µM.

And the Vd [16]?
Its Vd is 0.97 L/kg.

What about the half-life [17] of the same molecule?
The half-life was 5.8 h.

And the AUC(0-inf) [18]?
The AUC(0-inf) was 6550 ng·h/mL.

What about the bioavailability [19] of the same molecule?
Its bioavailability is 84%.

What about the Cp [20] of the same molecule?
The Cp was 3.2 ng/mL.

And the Kp [21]?
Its Kp is 0.04.

And the solubility [22]?
Its solubility is 31.2 µg/mL (≈ 69 µM).

What about the solubility [23] of the same molecule?
The solubility was 26.6 µg/mL (≈ 58.9 µM).

What about the solubility [24] of the same molecule?
Its solubility is 38.8 µg/mL (≈ 85.9 µM).

What about the fraction unbound [25] of the same molecule?
The fraction unbound was 0.03.

And the fraction unbound [26]?
The fraction unbound was 0.06.

What about the residual activity [27] of the same molecule?
Its residual activity is 40%.

What about the ED50 [28] of the same molecule?
The ED50 was 0.1 mg/kg.

What about the inhibition in vivo at 0.1 mg/kg [29] of the same molecule?
Its inhibition in vivo at 0.1 mg/kg is 50.1%.

And the inhibition in vivo at 0.3 mg/kg [30]?
Its inhibition in vivo at 0.3 mg/kg is 97.4%.

And the inhibition in vivo at 0.01 mg/kg [31]?
Its inhibition in vivo at 0.01 mg/kg is 21%.

What about the inhibition in vivo at 0.03 mg/kg [32] of the same molecule?
The inhibition in vivo at 0.03 mg/kg was 5.6%.
